From ChEMBL document CHEMBL1134550, “Structure-activity studies of ground- and transition-state analogue inhibitors of cyclophilin” (J Med Chem, 2001)

What follows are compounds tested against Peptidyl-prolyl cis-trans isomerase A (Homo sapiens, UniProt P62937) (assay: Binding affinity towards cyclophilin A by fluorescence).
Procedure, shortened: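 Recombinant human cyclophilin A, expressed in E. coli with IPTG induction and partially purified by ammonium sulfate fractionation and DEAE-Sepharose. Intrinsic Trp fluorescence enhancement measured at room temperature in 50 mM Tris-HCl pH 7.6, 0.1 M NaCl. Kd from nonlinear least-squares fit to a quadratic binding equation.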

Peptidyl-prolyl cis-trans isomerase A, sequence (P62937 whole entry): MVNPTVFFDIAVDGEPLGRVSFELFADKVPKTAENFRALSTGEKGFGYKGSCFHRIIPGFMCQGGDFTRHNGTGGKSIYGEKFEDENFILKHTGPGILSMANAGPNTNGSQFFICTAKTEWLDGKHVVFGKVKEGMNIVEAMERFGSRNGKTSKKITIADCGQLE

| Compound | Kd |
| --- | --- |
| COC(=O)[C@]12CCCN1C(=O)[C@](Cc1ccc3ccccc3c1)(NC(=O)OCc1ccccc1)CC2 | 4.7 µM |
| COC(=O)[C@]12CCCN1C[C@@H](NC(=O)OC(C)(C)C)CC2 | > 200 µM |
| COC(=O)[C@]12CCCN1C(=O)[C@](Cc1ccc3ccccc3c1)(NC(C)=O)CC2 | 1.5 µM |
| COC(=O)[C@]12CCCN1C(=O)[C@@H](NC(=O)OC(C)(C)C)CC2 | > 200 µM |
| COC(=O)[C@]12CCCN1C(=O)[C@](Cc1ccc3ccccc3c1)(NC(=O)OC(C)(C)C)CC2 | 17 µM |
| COC(=O)[C@]12CCCN1C(=O)[C@](Cc1ccccc1)(NC(=O)OCc1ccccc1)CC2 | 124 µM |
| COC(=O)[C@]12CCCN1C[C@H](NC(=O)OC(C)(C)C)CC2 | > 200 µM |
| COC(=O)[C@]12CCCN1C(=O)[C@H](NC(=O)OCc1ccccc1)CC2 | > 200 µM |
| COC(=O)[C@]12CCCN1C(=O)[C@H](NC(=O)OC(C)(C)C)CC2 | > 200 µM |
| COC(=O)[C@]12CCCN1C(=O)[C@](Cc1ccccc1)(NC(=O)OC(C)(C)C)CC2 | 140 µM |
| COC(=O)[C@]12CCCN1C[C@](Cc1ccc3ccccc3c1)(NC(=O)OC(C)(C)C)CC2 | 77 µM |
